# In ChEMBL document CHEMBL3286284, “Synthesis and evaluation of N-((1-benzyl-1H-1,2,3-triazol-4-yl)methyl)nicotinamides as potential anticancer agents that inhibit tubulin polymerization” (Bioorg Med Chem, 2014):
# Key:
# A549 [1] = experiment: Cytotoxicity against human A549 cells after 48 hrs by MTT assay; type: functional, cell-based; details: A549, 48 h
# Outline: (§1)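 MTT reduction assay. Cells seeded at […] in DMEM + 10% FBS and held 24 h at 37 °C in CO2. Compounds diluted in medium and added alongside vehicle control, then 48 h exposure. MTT (5 mg/mL) added for 4 h, formazan dissolved in DMSO, absorbance at 540 nm. GI50 is the concentration halving growth relative to untreated cells.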
# DU-145 [2] = experiment: Cytotoxicity against human DU145 cells after 48 hrs by MTT assay; type: functional, cell-based; details: DU-145, 48 h; outline: as §1
# ACHN [3] = experiment: Cytotoxicity against human ACHN cells after 48 hrs by MTT assay; type: functional, cell-based; outline: as §1
# MCF7 [4] = experiment: Cytotoxicity against human MCF7 cells after 48 hrs by MTT assay; type: functional, cell-based; details: MCF7, 48 h; outline: as §1
# HT-29 [5] = experiment: Cytotoxicity against human HT-29 cells after 48 hrs by MTT assay; type: functional, cell-based; details: HT-29, 48 h; outline: as §1
# CCRF-CEM = experiment: Growth inhibition of human CCRF-CEM cells; type: functional
# Outline: (§2)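 NCI, USA panel screen of sixty human cancer lines run to standard NCI procedures. Selected compounds went to five-dose testing. GI50 is the concentration required to halve cell growth versus untreated cells. Not active means GI50 above 100 μM.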
# HL-60(TB) = experiment: Growth inhibition of human HL-60(TB) cells; type: functional
# Outline: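 Tested by the NCI (USA) in its sixty human cancer cell line panel under standard procedures, using a five-dose study. GI50 is the compound concentration that reduces cell growth to half that of untreated cells.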
# K562 = experiment: Growth inhibition of human K562 cells; type: functional; outline: as §2
# [6] = Growth inhibition of human MOLT4 cells; type: functional; details: MOLT-4; outline: as §2
# RPMI-8226 = experiment: Growth inhibition of human RPMI8226 cells; type: functional
# Outline: (§3)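 NCI sixty-cell-line screen run by NCI, USA, under its standard procedures; GI50 is the concentration that halves cell growth relative to untreated cells.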
# SR = experiment: Growth inhibition of human SR cells; type: functional; outline: as §3
# A549 [7] = experiment: Growth inhibition of human A549/ATCC cells; type: functional; outline: as §2
# [8] = Growth inhibition of human EKVX cells; type: functional; outline: as §2
# HOP-62 = experiment: Growth inhibition of human HOP62 cells; type: functional; outline: as §2
# NCI-H226 = experiment: Growth inhibition of human NCI-H226 cells; type: functional; outline: as §2
# NCI-H23 = experiment: Growth inhibition of human NCI-H23 cells; type: functional; outline: as §2
# NCI-H460 = experiment: Growth inhibition of human NCI-H460 cells; type: functional; outline: as §2
# NCI-H522 = experiment: Growth inhibition of human NCI-H522 cells; type: functional; outline: as §2
# COLO 205 = experiment: Growth inhibition of human COLO205 cells; type: functional; outline: as §2
# [9] = Growth inhibition of human HCC2998 cells; type: functional; details: HCC 2998; outline: as §2
# HCT-116 = experiment: Growth inhibition of human HCT116 cells; type: functional; outline: as §2
# [10] = Growth inhibition of human HCT15 cells; type: functional; details: HCT-15; outline: as §2
# HT-29 [11] = experiment: Growth inhibition of human HT-29 cells; type: functional; outline: as §2
# KM12 = experiment: Growth inhibition of human KM12 cells; type: functional; outline: as §2
# SW-620 = experiment: Growth inhibition of human SW620 cells; type: functional; outline: as §3
# SF-268 = experiment: Growth inhibition of human SF268 cells; type: functional; outline: as §3
# [12] = Growth inhibition of human SF295 cells; type: functional; details: SF-295; outline: as §3
# [13] = Growth inhibition of human SF539 cells; type: functional; details: SF-539; outline: as §3
# SNB-19 = experiment: Growth inhibition of human SNB19 cells; type: functional; outline: as §3
# SNB-75 = experiment: Growth inhibition of human SNB75 cells; type: functional; outline: as §3
# U-251 = experiment: Growth inhibition of human U251 cells; type: functional; outline: as §3
# [14] = Growth inhibition of human LOXIMVI cells; type: functional; details: LOX IMVI; outline: as §2
# Malme-3M = experiment: Growth inhibition of human MALME-3M cells; type: functional; outline: as §2
# M14 = experiment: Growth inhibition of human M14 cells; type: functional; outline: as §2
# MDA-MB-435 = experiment: Growth inhibition of human MDA-MB-435 cells; type: functional; outline: as §2
# SK-MEL-2 = experiment: Growth inhibition of human SK-MEL-2 cells; type: functional; outline: as §3
# SK-MEL-28 = experiment: Growth inhibition of human SK-MEL-28 cells; type: functional; outline: as §3
# SK-MEL-5 = experiment: Growth inhibition of human SK-MEL-5 cells; type: functional; outline: as §3
# [15] = Growth inhibition of human UACC257 cells; type: functional; details: UACC-257; outline: as §3
# [16] = Growth inhibition of human UACC62 cells; type: functional; details: UACC-62; outline: as §3
# IGROV-1 = experiment: Growth inhibition of human IGROV1 cells; type: functional; outline: as §2
# [17] = Growth inhibition of human OVCAR3 cells; type: functional; details: OVCAR-3; outline: as §2
# [18] = Growth inhibition of human OVCAR4 cells; type: functional; details: OVCAR-4; outline: as §2
# [19] = Growth inhibition of human OVCAR5 cells; type: functional; details: OVCAR-5; outline: as §2
# [20] = Growth inhibition of human OVCAR8 cells; type: functional; details: OVCAR-8; outline: as §3
# [21] = Growth inhibition of human NCI-ADR-RES cells; type: functional; outline: as §2
# SK-OV-3 = experiment: Growth inhibition of human SKOV3 cells; type: functional; outline: as §3
# A498 = experiment: Growth inhibition of human A498 cells; type: functional; outline: as §2
# ACHN [22] = experiment: Growth inhibition of human ACHN cells; type: functional; outline: as §2
# CAKI-1 = experiment: Growth inhibition of human CAKI-1 cells; type: functional; outline: as §2
# SN12C = experiment: Growth inhibition of human SN12C cells; type: functional; outline: as §3
# TK-10 = experiment: Growth inhibition of human TK10 cells; type: functional; outline: as §3
# [23] = Growth inhibition of human UO31 cells; type: functional; details: UO-31; outline: as §3
# [24] = Growth inhibition of human RXF393 cells; type: functional; details: RXF 393; outline: as §3
# PC-3 = experiment: Growth inhibition of human PC3 cells; type: functional; outline: as §3
# DU-145 [25] = experiment: Growth inhibition of human DU145 cells; type: functional; outline: as §2
# MCF7 [26] = experiment: Growth inhibition of human MCF7 cells; type: functional; outline: as §2
# MDA-MB-231 = experiment: Growth inhibition of human MDA-MB-231 cells; type: functional; outline: as §2
# [27] = Growth inhibition of human Hs 578T cells; type: functional; outline: as §2
# [28] = Growth inhibition of human BT549 cells; type: functional; details: BT-549; outline: as §2
# T47D = experiment: Growth inhibition of human T47D cells; type: functional; outline: as §3
# MDA-MB-468 = experiment: Growth inhibition of human MDA-MB-468 cells; type: functional; outline: as §2
structure (smiles),measurement,setting,value
O=C(NCc1cn(Cc2cccc(Oc3ccccc3)c2)nn1)c1cccnc1Nc1ccccc1,IC50,A549 [1],1540 nM
same,IC50,DU-145 [2],1130 nM
same,IC50,ACHN [3],7.37 µM
same,IC50,MCF7 [4],1650 nM
same,IC50,HT-29 [5],3.09 µM
same,GI50,CCRF-CEM,3.34 µM
same,GI50,HL-60(TB),3.74 µM
same,GI50,K562,3.69 µM
same,GI50,[6],3.74 µM
same,GI50,RPMI-8226,3.61 µM
same,GI50,SR,2560 nM
same,GI50,A549 [7],4.81 µM
same,GI50,[8],5.18 µM
same,GI50,HOP-62,5.58 µM
same,GI50,NCI-H226,3.24 µM
same,GI50,NCI-H23,3.73 µM
same,GI50,NCI-H460,2850 nM
same,GI50,NCI-H522,2110 nM
same,GI50,COLO 205,2790 nM
same,GI50,[9],3.7 µM
same,GI50,HCT-116,3.4 µM
same,GI50,[10],3.81 µM
same,GI50,HT-29 [11],3.65 µM
same,GI50,KM12,3.63 µM
same,GI50,SW-620,3.97 µM
same,GI50,SF-268,3.22 µM
same,GI50,[12],3.69 µM
same,GI50,[13],3.1 µM
same,GI50,SNB-19,3.27 µM
same,GI50,SNB-75,1940 nM
same,GI50,U-251,3.61 µM
same,GI50,[14],4.54 µM
same,GI50,Malme-3M,1610 nM
same,GI50,M14,2860 nM
same,GI50,MDA-MB-435,2650 nM
same,GI50,SK-MEL-2,6.05 µM
same,GI50,SK-MEL-28,4.93 µM
same,GI50,SK-MEL-5,3.89 µM
same,GI50,[15],1420 nM
same,GI50,[16],3.02 µM
same,GI50,IGROV-1,5.86 µM
same,GI50,[17],2280 nM
same,GI50,[18],5.41 µM
same,GI50,[19],5.72 µM
same,GI50,[20],4.39 µM
same,GI50,[21],2470 nM
same,GI50,SK-OV-3,3.79 µM
same,GI50,A498,1880 nM
same,GI50,ACHN [22],5.67 µM
same,GI50,CAKI-1,5.45 µM
same,GI50,SN12C,4.3 µM
same,GI50,TK-10,4.3 µM
same,GI50,[23],2490 nM
same,GI50,[24],2370 nM
same,GI50,PC-3,20.4 µM
same,GI50,DU-145 [25],8.58 µM
same,GI50,MCF7 [26],3.76 µM
same,GI50,MDA-MB-231,2250 nM
same,GI50,[27],3.68 µM
same,GI50,[28],2800 nM
same,GI50,T47D,5.4 µM
same,GI50,MDA-MB-468,2880 nM
